Calls of active or inactive are those of the source. The calls are words filed in the database; no cut-off is given here.

We go through 25 compounds from ChEMBL document CHEMBL1909554, “Total synthesis and bioactivity of the marine alkaloid pityriacitrin and some of its derivatives” (Eur J Med Chem, 2011).

Assay [1] in a line: Cytotoxicity against human MDA231 cells […] by MTT assay. Format: functional, cell-based. The conditions noted are these: MDA-MB-231. The essentials:
(§1)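 MTT metabolic assay. Cells were exposed to compound continuously starting 18 h after setup, and survival was read at 96 h. IC50 is the concentration giving 50% growth inhibition relative to untreated cells. Values are means of three independent determinations.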

The test system of a further assay is MCF7. As to the kind of experiment: Cytotoxicity against human MCF7 cells […] by MTT assay. The assay is classed as functional, cell-based. The essentials: as §1
The test system of another assay is PC-3. As to the kind of experiment: Cytotoxicity against human PC3 cells after 18 hrs by MTT assay. Format: functional, cell-based. The conditions noted are these: PC-3, 96 h, in the assay text read “after 96 hrs” for “after 18 hrs”. The essentials:
as §1

Assay [2] relates to MDA-MB-231. Description: Induction of necrosis in human MDA231 cells at 50 uM by annexin-V/7-AAD staining-based fluorescence assay. Format: functional, cell-based.
In assay [3] the target is Focal adhesion kinase 1 (Homo sapiens) (UniProt Q05397). As to the kind of experiment: Inhibition of human recombinant FAK at 10 uM after 4 hrs by Kinase-Glo luminescent assay. The essentials: (§2)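 Full-length human recombinant kinases were incubated in kinase buffer containing ATP and poly(Glu:Tyr) substrate, with or without compound at 10 µM final, for 4 h at room temperature. Remaining ATP was quantified by Kinase-Glo luminescence.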
Sequence of Focal adhesion kinase 1 (Homo sapiens) (Q05397 2-1052 limits assumed): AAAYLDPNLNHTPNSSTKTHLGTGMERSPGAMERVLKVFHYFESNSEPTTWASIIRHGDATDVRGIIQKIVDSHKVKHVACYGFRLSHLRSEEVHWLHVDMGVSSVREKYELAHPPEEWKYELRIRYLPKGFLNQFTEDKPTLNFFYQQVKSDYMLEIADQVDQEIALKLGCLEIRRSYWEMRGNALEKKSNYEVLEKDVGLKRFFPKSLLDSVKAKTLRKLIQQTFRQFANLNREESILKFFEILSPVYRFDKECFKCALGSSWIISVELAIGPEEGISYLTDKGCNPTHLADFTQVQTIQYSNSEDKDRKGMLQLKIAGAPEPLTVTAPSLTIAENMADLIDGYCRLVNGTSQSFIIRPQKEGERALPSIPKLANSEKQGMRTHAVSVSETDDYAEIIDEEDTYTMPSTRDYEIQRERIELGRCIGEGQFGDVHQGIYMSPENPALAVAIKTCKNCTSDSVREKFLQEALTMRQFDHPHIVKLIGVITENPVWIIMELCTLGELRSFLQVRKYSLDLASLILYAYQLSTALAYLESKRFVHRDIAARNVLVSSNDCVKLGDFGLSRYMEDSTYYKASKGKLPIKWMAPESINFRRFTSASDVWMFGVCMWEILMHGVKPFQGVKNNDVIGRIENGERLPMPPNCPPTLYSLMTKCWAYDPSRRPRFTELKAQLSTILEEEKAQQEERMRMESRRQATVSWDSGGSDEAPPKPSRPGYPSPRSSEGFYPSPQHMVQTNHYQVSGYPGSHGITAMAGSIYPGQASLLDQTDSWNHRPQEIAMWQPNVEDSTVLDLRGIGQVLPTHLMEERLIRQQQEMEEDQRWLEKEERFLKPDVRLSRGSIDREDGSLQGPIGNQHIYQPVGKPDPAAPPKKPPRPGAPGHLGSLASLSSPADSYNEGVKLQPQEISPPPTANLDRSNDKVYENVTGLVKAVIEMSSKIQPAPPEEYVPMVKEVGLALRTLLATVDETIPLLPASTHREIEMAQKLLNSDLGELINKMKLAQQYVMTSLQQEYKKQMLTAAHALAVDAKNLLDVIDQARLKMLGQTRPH

The test system of assay [4] is MDA-MB-231. Description: Induction of apoptosis in human MDA231 cells at 20 uM by annexin-V/7-AAD staining-based fluorescence assay. The assay is classed as functional. Put shortly:
(§3)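 MDA-231 breast carcinoma cells were exposed to test compounds at 10, 20 or 50 µM, or to paclitaxel as reference at 10 or 50 nM. Results are expressed as percent apoptotic cells.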

For assay [5], the target named is Proto-oncogene tyrosine-protein kinase Src (Homo sapiens) (UniProt P12931). Description: Inhibition of human recombinant Src at 10 uM after 4 hrs by Kinase-Glo luminescent assay. The essentials: as §2
Sequence of Proto-oncogene tyrosine-protein kinase Src (Homo sapiens) (P12931 2-536 limits assumed): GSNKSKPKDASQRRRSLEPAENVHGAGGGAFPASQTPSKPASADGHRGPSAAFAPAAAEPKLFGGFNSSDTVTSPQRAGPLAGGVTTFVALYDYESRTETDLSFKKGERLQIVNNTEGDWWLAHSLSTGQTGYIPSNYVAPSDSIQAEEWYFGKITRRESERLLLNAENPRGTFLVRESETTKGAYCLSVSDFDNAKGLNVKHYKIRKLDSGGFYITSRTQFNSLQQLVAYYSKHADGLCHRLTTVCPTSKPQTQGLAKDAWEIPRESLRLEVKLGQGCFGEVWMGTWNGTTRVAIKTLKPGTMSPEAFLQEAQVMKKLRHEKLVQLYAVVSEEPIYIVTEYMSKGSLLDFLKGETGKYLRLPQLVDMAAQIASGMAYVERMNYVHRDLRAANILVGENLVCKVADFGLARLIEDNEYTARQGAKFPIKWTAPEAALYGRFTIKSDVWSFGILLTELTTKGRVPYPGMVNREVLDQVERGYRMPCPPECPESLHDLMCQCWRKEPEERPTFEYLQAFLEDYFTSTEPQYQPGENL
Assay [6] relates to MDA-MB-231. Description: Induction of apoptosis in human MDA231 cells at 50 uM by annexin-V/7-AAD staining-based fluorescence assay. The assay is classed as functional. Put shortly: as §3
For assay [7], the target named is Aurora kinase B (Homo sapiens) (UniProt Q96GD4). As to the kind of experiment: Inhibition of human recombinant Aurora B at 10 uM after 4 hrs by Kinase-Glo luminescent assay. Put shortly:
as §2

The test system of assay [8] is MDA-MB-231. As to the kind of experiment: Induction of apoptosis in human MDA231 cells by annexin-V/7-AAD staining-based fluorescence assay. The assay is classed as functional, cell-based.
In assay [9] the target is Dual specificity mitogen-activated protein kinase kinase 1 (Homo sapiens) (UniProt Q02750). As to the kind of experiment: Inhibition of human recombinant MEK1 at 10 uM after 4 hrs by Kinase-Glo luminescent assay. The essentials:
as §2

Assay [10] addresses Epidermal growth factor receptor (Homo sapiens) (UniProt P00533). As to the kind of experiment: Inhibition of human recombinant EGFR at 10 uM after 4 hrs by Kinase-Glo luminescent assay. Put shortly:
as §2

Assay [11] deals with MDA-MB-231. Description: Induction of apoptosis in human MDA231 cells at 10 nM by annexin-V/7-AAD staining-based fluorescence assay. The assay is classed as functional. The essentials: as §3
The test system of assay [12] is MDA-MB-231. As to the kind of experiment: Induction of apoptosis in human MDA231 cells at 50 nM by annexin-V/7-AAD staining-based fluorescence assay. The assay is classed as functional. The essentials: as §3

Sequence of Aurora kinase B (Homo sapiens) (Q96GD4 whole entry): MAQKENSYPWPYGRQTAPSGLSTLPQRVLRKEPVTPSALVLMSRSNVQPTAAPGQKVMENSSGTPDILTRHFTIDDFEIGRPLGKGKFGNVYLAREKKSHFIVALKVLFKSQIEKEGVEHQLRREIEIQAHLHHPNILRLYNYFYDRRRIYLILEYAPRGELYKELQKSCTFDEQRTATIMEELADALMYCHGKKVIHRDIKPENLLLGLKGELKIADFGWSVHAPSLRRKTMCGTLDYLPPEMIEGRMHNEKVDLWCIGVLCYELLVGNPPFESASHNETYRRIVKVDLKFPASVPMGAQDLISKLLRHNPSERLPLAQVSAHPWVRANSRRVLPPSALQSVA
Sequence of Dual specificity mitogen-activated protein kinase kinase 1 (Homo sapiens) (Q02750 whole entry): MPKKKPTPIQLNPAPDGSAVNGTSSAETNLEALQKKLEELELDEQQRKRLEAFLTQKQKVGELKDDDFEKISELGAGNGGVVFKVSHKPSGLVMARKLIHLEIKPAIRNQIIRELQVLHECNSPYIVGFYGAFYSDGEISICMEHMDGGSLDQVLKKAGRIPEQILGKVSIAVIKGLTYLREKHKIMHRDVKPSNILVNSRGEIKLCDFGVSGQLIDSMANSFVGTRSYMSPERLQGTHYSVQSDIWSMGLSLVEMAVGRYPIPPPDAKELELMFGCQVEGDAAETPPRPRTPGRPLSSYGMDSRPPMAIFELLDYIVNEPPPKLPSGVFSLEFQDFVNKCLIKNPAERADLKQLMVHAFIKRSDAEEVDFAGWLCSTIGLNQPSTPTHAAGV
Sequence of Epidermal growth factor receptor (Homo sapiens) (P00533 whole entry): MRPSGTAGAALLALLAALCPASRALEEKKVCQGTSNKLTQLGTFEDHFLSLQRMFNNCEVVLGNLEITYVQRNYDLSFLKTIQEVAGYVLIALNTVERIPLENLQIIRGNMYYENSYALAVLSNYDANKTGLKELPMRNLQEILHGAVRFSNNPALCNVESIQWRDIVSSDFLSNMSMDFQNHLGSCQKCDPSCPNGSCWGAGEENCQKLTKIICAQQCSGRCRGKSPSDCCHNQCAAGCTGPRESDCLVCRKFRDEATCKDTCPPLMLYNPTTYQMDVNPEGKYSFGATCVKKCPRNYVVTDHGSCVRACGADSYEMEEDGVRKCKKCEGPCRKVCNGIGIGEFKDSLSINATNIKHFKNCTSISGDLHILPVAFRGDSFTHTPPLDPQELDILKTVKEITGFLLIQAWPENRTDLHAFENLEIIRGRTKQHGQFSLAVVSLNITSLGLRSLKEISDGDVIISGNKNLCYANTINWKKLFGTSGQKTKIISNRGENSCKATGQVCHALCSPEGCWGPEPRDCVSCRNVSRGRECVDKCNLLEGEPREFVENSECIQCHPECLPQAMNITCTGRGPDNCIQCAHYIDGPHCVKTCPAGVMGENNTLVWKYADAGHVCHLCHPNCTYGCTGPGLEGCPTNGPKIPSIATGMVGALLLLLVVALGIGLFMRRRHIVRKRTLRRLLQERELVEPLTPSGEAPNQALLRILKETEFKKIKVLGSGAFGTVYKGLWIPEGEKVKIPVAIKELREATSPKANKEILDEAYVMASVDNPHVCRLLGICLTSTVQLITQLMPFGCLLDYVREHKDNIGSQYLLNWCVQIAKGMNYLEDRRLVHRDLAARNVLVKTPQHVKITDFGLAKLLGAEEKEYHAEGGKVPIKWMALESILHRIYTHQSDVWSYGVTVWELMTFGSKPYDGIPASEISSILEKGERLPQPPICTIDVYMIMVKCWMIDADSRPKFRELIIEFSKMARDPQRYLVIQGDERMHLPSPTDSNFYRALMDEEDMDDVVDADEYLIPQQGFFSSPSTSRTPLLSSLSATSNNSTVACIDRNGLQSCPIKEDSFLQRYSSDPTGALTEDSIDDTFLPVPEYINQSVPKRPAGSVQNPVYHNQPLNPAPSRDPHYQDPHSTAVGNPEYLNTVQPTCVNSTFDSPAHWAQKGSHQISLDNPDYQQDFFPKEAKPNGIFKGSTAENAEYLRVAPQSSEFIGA

In assay [1], `CN(C)CCNC(=O)c1cc2c([nH]c3ccc(O)cc32)c(C(=O)c2c[nH]c3ccccc23)n1` had an IC50 of 1.33 µM.
The compound `NCCCNC(=O)c1cc2c([nH]c3ccccc32)c(C(=O)c2c[nH]c3ccccc23)n1` gave an IC50 in assay [1] of 2.48 µM.
Turning to `COc1ccc2[nH]cc(C(=O)c3nccc4c3[nH]c3ccc(O)cc34)c2c1`, the IC50 was > 100 µM in the assay on MCF7, > 100 µM in the assay on PC-3 and 44.5 µM in assay [1].
With `O=C(c1c[nH]c2ccccc12)c1nccc2c1[nH]c1ccc(O)cc12`, in the assay with MDA-MB-231 [2], the outcome was Active. In addition, the figures for the IC50 (in the assay on MCF7; in the assay on PC-3; in assay [1]) were 12.9 µM, 16.4 µM and 6.35 µM, respectively. The inhibition in assay [3] is 11%; in [5], 8%; in [7], 10%; in [9], 11%; in [10] it was 9%. Further, the Activity with MDA-MB-231 [4] was 11.16%; with MDA-MB-231 [6], 41%; in the assay with MDA-MB-231 [8] it was “Dose-dependent effect”.
The compound `CN(C)CCCNC(=O)c1cc2c([nH]c3ccccc32)c(C(=O)c2c[nH]c3ccccc23)n1` came in with a concentration for half-maximal inhibition (IC50) in assay [1] of 6.02 µM. This lies in the single-digit micromolar range.
`O=C(c1c[nH]c2ccc([N+](=O)[O-])cc12)c1nccc2c1[nH]c1ccc(O)cc12`: the IC50 (with MCF7; in the assay with PC-3; in [1]) was > 100 µM in each case.
With `COc1ccc2[nH]cc(C(=O)c3nccc4c3[nH]c3ccccc34)c2c1`, the concentration for half-maximal inhibition (IC50) came to 6.94 µM in the assay on MCF7, 49.9 µM with PC-3 and 18.8 µM in [1].
`NCCCCNC(=O)c1cc2c([nH]c3ccccc32)c(C(=O)c2c[nH]c3ccccc23)n1` showed an IC50 in assay [1] of 3.04 µM.
Same read-out and setting: the figure for `CNCCNC(=O)c1cc2c([nH]c3ccccc32)c(C(=O)c2c[nH]c3ccccc23)n1` is 3.98 µM; for `COC(=O)c1cc2c([nH]c3ccc(O)cc32)c(C(=O)c2c[nH]c3ccccc23)n1` it is 3.16 µM; for `CN(C)CCNC(=O)c1cc2c([nH]c3ccccc32)c(C(=O)c2c[nH]c3ccccc23)n1` it is 3.56 µM.
Same read-out and setting: as for `COC(=O)c1cc2c([nH]c3ccccc32)c(C(=O)c2c[nH]c3ccccc23)n1`, the figure is 12.6 µM.
As to `O=C(c1c[nH]c2ccc(Br)cc12)c1nccc2c1[nH]c1ccc(O)cc12`, the IC50 (with MCF7; in the assay with PC-3; in [1]) was > 100 µM each time.
In the case of `NCCCCNC(=O)c1cc2c([nH]c3ccc(O)cc32)c(C(=O)c2c[nH]c3ccccc23)n1`, in [1], 8.7 µM corresponded to half-maximal inhibition (IC50).
As to `O=C(c1c[nH]c2ccccc12)c1nccc2c1[nH]c1ccccc12`, the IC50 in the assay with MCF7 was > 100 µM; in the assay on PC-3, 55.1 µM; in assay [1], > 100 µM.
In assay [1], `NCCNC(=O)c1cc2c([nH]c3ccc(O)cc32)c(C(=O)c2c[nH]c3ccccc23)n1` came in with an IC50 of 15.8 µM.
Still for that read-out and setting: the figure for `CN(C)CCCNC(=O)c1cc2c([nH]c3ccc(O)cc32)c(C(=O)c2c[nH]c3ccccc23)n1` is 2.51 µM; for `CNCCNC(=O)c1cc2c([nH]c3ccc(O)cc32)c(C(=O)c2c[nH]c3ccccc23)n1` it is 4.36 µM.
Turning to `O=C(c1c[nH]c2ccc([N+](=O)[O-])cc12)c1nccc2c1[nH]c1ccccc12`, the IC50 in the assay on MCF7 was > 100 µM; in the assay with PC-3, 38.8 µM; in [1], > 100 µM.
Consider `O=C(O)c1cc2c([nH]c3ccc(O)cc32)c(C(=O)c2c[nH]c3ccccc23)n1`, for which the IC50 in the assay on MCF7 was found to be 79 µM; in the assay with PC-3, 57.9 µM; in assay [1], 42 µM.
Take `NCCNC(=O)c1cc2c([nH]c3ccccc32)c(C(=O)c2c[nH]c3ccccc23)n1`: half-maximal inhibition in assay [1] (IC50) was put at 12.6 µM.
On to `CC(=O)O[C@H]1C(=O)[C@@]2(C)[C@H]([C@H](OC(=O)c3ccccc3)[C@]3(O)C[C@H](OC(=O)[C@H](O)[C@@H](NC(=O)c4ccccc4)c4ccccc4)C(C)=C1C3(C)C)[C@]1(OC(C)=O)CO[C@@H]1C[C@@H]2O` [PACLITAXEL], for which the Activity is recorded as 11.93% in the assay on MDA-MB-231 [11] and 17.23% in the assay with MDA-MB-231 [12].
For the compound `O=C(O)c1cc2c([nH]c3ccccc32)c(C(=O)c2c[nH]c3ccccc23)n1`, in the assay with MDA-MB-231 [2], the result was Active. Further, the IC50 in the assay with MCF7 is 23.4 µM; in the assay on PC-3, 16.9 µM; in [1] it was 24.8 µM. In addition, the Activity with MDA-MB-231 [4] was 4.89%; in the assay on MDA-MB-231 [6], 17.68%; with MDA-MB-231 [8], “Dose-dependent effect”.
Regarding `COc1ccc2[nH]cc(C(=O)c3nc(C(=O)O)cc4c3[nH]c3ccccc34)c2c1`, the IC50 in the assay on MCF7 is 3.4 µM; in the assay with PC-3, 32.3 µM; in assay [1] it was 12.1 µM.
The corresponding values for `O=C(c1c[nH]c2ccc(Br)cc12)c1nccc2c1[nH]c1ccccc12` are 60.9 µM, > 100 µM and > 100 µM.
